Data set [1] deals with T1, CYP19 (a recombinant human aromatase) (Homo sapiens, UniProt P11511).
T1 sequence (P11511 1-503): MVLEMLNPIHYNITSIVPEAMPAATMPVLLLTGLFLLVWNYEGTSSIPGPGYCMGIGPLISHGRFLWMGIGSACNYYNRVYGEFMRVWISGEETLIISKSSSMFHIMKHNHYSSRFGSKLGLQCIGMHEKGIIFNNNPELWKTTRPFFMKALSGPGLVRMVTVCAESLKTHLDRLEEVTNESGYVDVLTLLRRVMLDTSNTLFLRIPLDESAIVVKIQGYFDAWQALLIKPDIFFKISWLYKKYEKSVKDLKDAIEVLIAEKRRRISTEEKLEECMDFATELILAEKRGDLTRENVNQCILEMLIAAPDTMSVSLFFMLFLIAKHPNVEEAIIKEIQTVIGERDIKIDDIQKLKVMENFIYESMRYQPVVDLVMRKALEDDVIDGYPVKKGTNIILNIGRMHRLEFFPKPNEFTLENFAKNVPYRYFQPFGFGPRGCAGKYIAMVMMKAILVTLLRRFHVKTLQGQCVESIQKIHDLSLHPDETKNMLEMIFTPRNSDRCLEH
Kind of data set: Aromatase inhibition assay. To be noted: screened at 12.5 μM. The class given is biochemical.

Data set [2] is described as follows: Cytotoxicity, MTT assay on normal embryonic lung cells. The class given is cell-based. To be noted: human, MRC-5 normal embryonic lung cells. A digest of the protocol:
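MRC-5 cells grown in DMEM with 10% fetal bovine serum and 100 U/mL penicillin–streptomycin, seeded at 5×10³–2×10⁴ cells/well, then held 24 h at 37°C in 5% CO2. Serial dilutions of test compound added in an equal volume of medium, with doxorubicin (positive) and DMSO (negative) controls, for 48 h. MTT applied for 2–4 h; formazan dissolved in DMSO with sonication; read at 550 nm against a 650 nm reference. IC50 is the concentration giving 50% growth inhibition versus the DMSO control.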

Data set [3] has as its system human breast cancer MCF-7 cell line. The conditions noted are these: cited from earlier work.

This is an account of results in paper PMC4140444 (Drug Design, Development and Therapy, 2014).

Each structure is given as a SMILES string.

The IC50 is the concentration needed to halve the response being measured.

Turning to `Oc1cccc2cccnc12` [Compound 1, 8-hydroxyquinoline], the “Aromatase inhibitory activity (IC50 column, activity class)” value (from here on “Aromatase inhibitory activity”) in data set [1] is listed as “Inactive ^b”. In data set [2], this compound had an IC50 at 48 h of 6.27 ± 0.58 µM. The “Cytotoxic activity against MCF-7” value in data set [3] was “substantial cytotoxic activity”.
Turning to `O=c1[nH]cc([N+](=O)[O-])c(=O)[nH]1` [Compound 2, 5-nitrouracil], the “Aromatase inhibitory activity” value in data set [1] is “Inactive ^b”. The IC50 at 48 h in data set [2] is > 50 µg/mL.
For `O=c1[nH]cc(I)c(=O)[nH]1` [Compound 3, 5-iodouracil], the “Aromatase inhibitory activity” value in data set [1] is recorded as “Inactive ^b”. Besides, the IC50 at 48 h in data set [2] was > 50 µg/mL.
As for `COc1cccc2c1C(=O)c1c(O)c3c(c(O)c1C2=O)C[C@@](O)(C(=O)CO)C[C@@H]3O[C@H]1C[C@H](N)[C@H](O)[C@H](C)O1` [Doxorubicin], the IC50 at 48 h in data set [2] was > 50 µg/mL.
